Measured values pooled from the literature.
Protocols differ between the studies behind these lines.
ACE: Angiotensin-converting enzyme (ACE, Homo sapiens, UniProt P12821)
GHSR: Growth hormone secretagogue receptor type 1 (GHSR, Homo sapiens, UniProt Q92847)
SLC6A3: Sodium-dependent dopamine transporter (SLC6A3, Homo sapiens, UniProt Q01959)
DRD3: D(3) dopamine receptor (DRD3, Homo sapiens, UniProt P35462)
CA12: Carbonic anhydrase 12 (CA12, Homo sapiens, UniProt O43570)

NC(=O)CC[C@H](N)C(=O)NCC(=O)NCC(=O)N[C@@H](CC(=O)O)C(=O)N[C@@H](Cc1ccccc1)C(=O)O
IC50 (ACE; enzyme activity; inhibitor): ~1090 µM

CC[C@H](C)[C@H](NC(=O)[C@H](C)NC(=O)[C@H](C)NC(=O)[C@H](CCC(=O)O)NC(=O)[C@H](CCCNC(=N)N)NC(=O)[C@H](C)NC(=O)[C@H](CC(C)C)NC(=O)[C@H](CC(C)C)NC(=O)[C@H](CCCNC(=N)N)NC(=O)[C@H](CCCNC(=N)N)NC(=O)[C@H](C)NC(=O)[C@H](Cc1c[nH]cn1)NC(=O)[C@H](CCC(=O)O)NC(=O)[C@@H]1CCCN1C(=O)[C@H](CO)NC(=O)[C@H](CC(C)C)NC(=O)[C@H](Cc1ccccc1)NC(=O)[C@H](Cc1c[nH]c2ccccc12)NC(=O)[C@H](CO)NC(=O)CN)C(=O)N1CCC[C@H]1C(=O)N1CCC[C@H]1C(=O)N1CCC[C@H]1C(=O)N1CCC[C@H]1C(=O)N[C@H](C(=O)N1CCC[C@H]1C(=O)N1CCC[C@H]1C(=O)N1CCC[C@H]1C(=O)O)C(C)C
EC50 (GHSR; calcium signal; agonist; fluorescence): 190 nM

COC(=O)[C@H]1[C@@H](c2ccc(Cl)c(Cl)c2)C[C@@H]2CC[C@H]1N2CCCOCc1ccc2cc3ccccc3cc2c1
Ki (SLC6A3; ligand displacement; radioligand; pH 7.4): 51 nM

CC[C@H](C)[C@H](NC(=O)[C@H](C)NC(=O)[C@H](C)NC(=O)[C@H](CCC(=O)O)NC(=O)[C@H](CCCNC(=N)N)NC(=O)[C@H](CCC(=O)O)NC(=O)[C@H](CC(C)C)NC(=O)[C@H](CCSC)NC(=O)[C@H](CCCNC(=N)N)NC(=O)[C@H](CCCNC(=N)N)NC(=O)[C@H](CC(C)C)NC(=O)[C@H](Cc1c[nH]cn1)NC(=O)[C@H](CCC(=O)O)NC(=O)[C@@H]1CCCN1C(=O)[C@H](CO)NC(=O)[C@H](CC(C)C)NC(=O)[C@H](Cc1ccccc1)NC(=O)[C@H](Cc1ccc(O)cc1)NC(=O)[C@H](CO)NC(=O)CN)C(=O)N1CCC[C@H]1C(=O)N1CCC[C@H]1C(=O)N1CCC[C@H]1C(=O)N1CCC[C@H]1C(=O)N[C@H](C(=O)N1CCC[C@H]1C(=O)N1CCC[C@H]1C(=O)N[C@@H](CC(C)C)C(=O)O)C(C)C
IC50 (GHSR; calcium signal; antagonist; fluorescence): 1.37 µM

COC(=O)c1ccc(NS(=O)(=O)c2c(C)[nH]c(C)c2C(=O)N2CCC(F)(F)C2)cc1Cl
IC50 (DRD3; β-arrestin recruitment; antagonist): 33 µM

O=C(Nc1ccc2c(c1)C=CCP(=O)(O)O2)c1ccccc1I
Ki (CA12; enzyme activity; inhibitor; stopped-flow): 6.9 nM

CC(C)C[C@H](NC(=O)CNC(=O)[C@H](CCCNC(=N)N)NC(=O)[C@H](Cc1c[nH]c2ccccc12)NC(=O)[C@H](Cc1ccccc1)NC(=O)[C@@H]1CCCN1C(=O)CN)C(=O)N[C@@H](CO)C(=O)N[C@@H](CCCNC(=N)N)C(=O)N[C@@H](CCCNC(=N)N)C(=O)N1CCC[C@H]1C(=O)N[C@@H](CC(C)C)C(=O)N[C@@H](CCCNC(=N)N)C(=O)O
IC50 (GHSR; calcium signal; antagonist; fluorescence): 3.37 µM

O=C(Nc1ccc(Br)cc1)Nc1ccc2c(c1)C=CCP(=O)(O)O2
Ki (CA12; enzyme activity; inhibitor; stopped-flow): > 10000 nM

CC(C)C[C@H](NC(=O)[C@H](Cc1ccc(O)cc1)NC(=O)[C@@H](N)C(C)C)C(=O)N[C@@H](CCC(=O)O)C(=O)N[C@@H](CCC(N)=O)C(=O)O
IC50 (ACE; enzyme activity; inhibitor; absorbance): 27.9 µM

CC[C@H](C)[C@H](NC(=O)[C@H](C)NC(=O)[C@H](C)NC(=O)[C@H](CCC(=O)O)NC(=O)[C@H](CCCNC(=N)N)NC(=O)[C@H](C)NC(=O)[C@H](CC(C)C)NC(=O)[C@H](CC(C)C)NC(=O)[C@H](CCCNC(=N)N)NC(=O)[C@H](CCCNC(=N)N)NC(=O)[C@H](C)NC(=O)[C@H](Cc1c[nH]cn1)NC(=O)[C@H](CCC(=O)O)NC(=O)[C@@H]1CCCN1C(=O)[C@H](CO)NC(=O)[C@H](CC(C)C)NC(=O)[C@H](Cc1ccccc1)NC(=O)[C@H](Cc1c[nH]c2ccccc12)NC(=O)[C@H](CO)NC(=O)CN)C(=O)N1CCC[C@H]1C(=O)N1CCC[C@H]1C(=O)N1CCC[C@H]1C(=O)N1CCC[C@H]1C(=O)N[C@H](C(=O)N[C@H](C(=O)N1CCC[C@H]1C(=O)N[C@@H](CC(C)C)C(=O)O)C(C)C)C(C)C
EC50 (GHSR; calcium signal; agonist; fluorescence): 150 nM

CC(C)C[C@H](NC(=O)[C@@H](NC(=O)[C@@H](NC(=O)[C@@H]1CCCN1C(=O)[C@@H](N)CCC(=O)O)C(C)C)[C@@H](C)O)C(=O)O
IC50 (ACE; enzyme activity; inhibitor): ~432 µM

N#C[Se]CCCCOc1ccc2c(-c3ccccc3)cc(=O)oc2c1
Ki (CA12; enzyme activity; inhibitor; stopped-flow): 296 nM

CCC(CNc1nc(-c2cn3ccnc3cc2C)nc2ccccc12)c1ccccc1 (stereo not drawn)
IC50 (SLC6A3; ligand displacement; radioligand): 4.59 µM

O=C(Nc1ccc2c(c1)C=CCP(=O)(O)O2)c1ccc(Br)cc1
Ki (CA12; enzyme activity; inhibitor; stopped-flow): 84.4 nM

CCOC(=O)c1ccc(OC(=O)CCCCCN=C(N)N)cc1
IC50 (Kallikrein-2 (Homo sapiens, UniProt P20151); enzyme activity; inhibitor): 0.426 µM

O=C(Nc1ccc(C(F)(F)F)cc1)Nc1ccc2c(c1)C=CCP(=O)(O)O2
Ki (CA12; enzyme activity; inhibitor; stopped-flow): > 10000 nM

Cc1[nH]c(C)c(S(=O)(=O)Nc2ccc(S(F)(F)(F)(F)F)cc2)c1C(=O)N1CCC(F)(F)C1
IC50 (DRD3; β-arrestin recruitment; antagonist): 2.3 µM

O=C(Nc1ccc2c(c1)C=CCP(=O)(O)O2)c1ccc2ccccc2c1
Ki (CA12; enzyme activity; inhibitor; stopped-flow): 27.2 nM

Cc1[nH]c(C)c(S(=O)(=O)Nc2ccc(S(F)(F)(F)(F)F)c(Cl)c2)c1C(=O)N1CCC(F)(F)C1
IC50 (DRD3; β-arrestin recruitment; antagonist): 1.1 µM

O=C(Nc1ccc2c(c1)C=CCP(=O)(O)O2)c1ccc(F)cc1
Ki (CA12; enzyme activity; inhibitor; stopped-flow): 4 nM

CC(C)C[C@H](NC(=O)[C@H](CCC(=O)O)NC(=O)[C@H](C)NC(=O)[C@@H](NC(=O)[C@H](Cc1ccccc1)NC(=O)[C@H](CC(C)C)NC(=O)[C@H](CCCNC(=N)N)NC(=O)[C@H](C)NC(=O)[C@H](C)NC(=O)[C@H](CCCCN)NC(=O)[C@H](CCC(=O)O)NC(=O)[C@H](CO)NC(=O)[C@H](CC(C)C)NC(=O)[C@H](Cc1ccc(O)cc1)NC(=O)[C@H](CCC(=O)O)NC(=O)[C@H](CC(=O)O)NC(=O)[C@H](CC(C)C)NC(=O)[C@H](CC(C)C)NC(=O)[C@H](CCC(=O)O)NC(=O)[C@@H](NC(=O)[C@H](Cc1ccccc1)NC(=O)[C@H](CCC(=O)O)NC(=O)[C@H](CCC(=O)O)NC(=O)[C@H](CCC(=O)O)NC(=O)[C@H](C)NC(=O)[C@@H](N)CO)[C@@H](C)O)C(C)C)C(=O)N[C@@H](CCCCN)C(=O)N[C@@H](CCCCN)C(=O)O
IC50 (Glucagon-like peptide 1 receptor (GLP1R, Homo sapiens, UniProt P43220); calcium signal; antagonist; fluorescence): 15.7 µM
